A selection: hits, their analogues and other compounds. The true share with any hit is near 2.6%.
esBAF inh: SWI/SNF esBAF complex inhibition. reporter increase, % at 12.5 µM. mouse ES cells, Bmi1-luciferase knock-in reporter, 24 h; 100% = twice the neutral-well signal. 350,000 compounds, 2% hits; in the data active = activation above about 40%;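 also: 0% = median of the plate's neutral control wells and 100% = double that signal; a rise in the Bmi1 reporter signal indicates esBAF inhibition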
ASAP1 inh: inhibitors of human ASAP1 ArfGAP activity; ASAP1-stimulated ARF1 GTP hydrolysis, GDP FP detection; inhibition, % at 16.5 µM; 360,000 compounds, 0.19% hits; in the data active = inhibition above about 25%;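 also: 0% = vehicle with enzyme and substrate and 100% = no enzyme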
Target sequence (Q9ULH1 325-724 limits assumed): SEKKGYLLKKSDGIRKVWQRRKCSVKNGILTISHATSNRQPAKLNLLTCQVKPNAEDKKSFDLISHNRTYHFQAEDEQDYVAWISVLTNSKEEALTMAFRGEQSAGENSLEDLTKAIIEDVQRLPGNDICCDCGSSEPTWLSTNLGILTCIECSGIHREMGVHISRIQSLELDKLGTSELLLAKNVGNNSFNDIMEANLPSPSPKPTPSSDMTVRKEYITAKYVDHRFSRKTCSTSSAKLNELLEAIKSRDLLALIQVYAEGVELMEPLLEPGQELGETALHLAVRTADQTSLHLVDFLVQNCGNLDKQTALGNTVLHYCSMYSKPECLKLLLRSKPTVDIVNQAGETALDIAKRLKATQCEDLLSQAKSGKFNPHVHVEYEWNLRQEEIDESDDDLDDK
ARFGAP1 inh: rat ARFGAP1 inhibition. 360,000 compounds, 0.26% hits. inhibition, % at 16.5 µM. Q62848. Arfgap1-stimulated ARF1 GTP hydrolysis, GDP FP detection;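 active = inhibition above a per-plate limit, mean inhibition of low control wells plus 3 SD, cut at about 25% in these data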;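 also: 0% = DMSO wells with enzyme and 100% = wells lacking Arfgap1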
Target sequence (Q62848 1-136 limits assumed): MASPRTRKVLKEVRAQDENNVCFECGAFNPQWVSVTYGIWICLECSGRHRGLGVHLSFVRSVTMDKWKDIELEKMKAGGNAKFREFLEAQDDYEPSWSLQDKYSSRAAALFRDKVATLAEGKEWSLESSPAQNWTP
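Assay system: purified rat His6-Arfgap1 residues 1-136 (GAP domain); Reagent: human Δ17 ARF1 bound to GTP; Dosing: 16.5 µM single point, 1.26% DMSO; Times: GTP hydrolysis reaction 2 h at 25 °C; Signal: FP, GDP Alexa 633 tracer displaced from anti-GDP antibody, 620/688 nm; Measure: % inhibition from polarization.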
SMARCA2 act: increases SMARCA2 function in MMTV reporter cells | MG213 cells, MMTV-luciferase reporter, dexamethasone, overnight | activation, % at 9.1 µM | 370,000 compounds, 1% hits | AID 652017; in the data active = activation above about 7.8%;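 also: 0% = vehicle wells and 100% = reference activator wells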
SMARCA2 act conf: SMARCA2 activation, confirmation screen; shares compounds with SMARCA2 act; AID 652260; activation, % at 9.1 µM; 3,500 compounds, 30% hits; MG213 cells, MMTV-luciferase with dexamethasone, luminescence, overnight; MG213 cells expressing E1A, Rb sequestered; DMSO wells 0%, reference activator 100%;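 active = activation above its plate's cutoff, the mean activation of tested wells plus 3 SD, cut at about 7.9% in these data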
VP16 Luc act: counter-screen for SMARCA2 activators: GAL4-VP16 luciferase reporter activation; shares compounds with SMARCA2 act; HEK293 GAL4-VP16 pG5luc reporter, luciferase luminescence; scaled: DMSO wells 0%, SAHA wells 100%; activation, % at 9.1 µM; 3,500 compounds, 41% hits; AID 686939;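 active = activation above the solvent-only control well mean plus 3 SD, averaged across control plates, cut at about 5.2% in these data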
Active calls of the source: *; ! = not confirmed by another sample.

`CCC(C)(C)C1CCC2(CC1)NC(=O)N(CC(=O)NCCc1c[nH]c3ccccc13)C2=O` (stereo not drawn) gave esBAF inh -4, ASAP1 inh 1, ARFGAP1 inh 6, SMARCA2 act 8.1*, SMARCA2 act conf 3 and VP16 Luc act 2.
`c1ccc(COc2ccc(OCCCN3CCCC3)cc2)cc1` gave ASAP1 inh -2, ARFGAP1 inh 9, SMARCA2 act 8.7*, SMARCA2 act conf 7 and VP16 Luc act 9.8*.
`COc1ccc(-n2c(C)c3c(OC)cccc(=O)c3c2C)cc1` gave esBAF inh 1, ASAP1 inh -1, ARFGAP1 inh -1, SMARCA2 act 11*, SMARCA2 act conf -3 and VP16 Luc act 1.
For COc1ccc(C#Cc2cnc3c(c2)C(=O)N([C@@H](C)CO)C[C@@H](C)[C@H](CN(C)C(=O)Nc2cccc(OC)c2)O3)cc1 the results were esBAF inh 1.
COc1ccc(-c2csc(N)n2)cc1 was read as ASAP1 inh -2, ARFGAP1 inh -4 and SMARCA2 act 2.
COc1ccc(NC(=O)Nc2ccc3c(c2)C(=O)N([C@@H](C)CO)C[C@H](C)[C@H](CN(C)S(=O)(=O)c2ccccc2)O3)cc1 was read as esBAF inh -6.
COc1cccc(CNC(=O)[C@H]2[C@H](CO)[C@H]3Cn4c(ccc(-c5cncnc5)c4=O)[C@@H]2N3C(C)=O)c1 was read as esBAF inh 3.
`Cc1noc(C)c1S(=O)(=O)Nc1ccc2c(c1)C(=O)N([C@@H](C)CO)C[C@H](C)[C@H](CN(C)S(C)(=O)=O)O2` gave esBAF inh 0.
Screening Oc1ccc(Cl)cc1CNc1ccc(Br)cn1 returned esBAF inh 75*, ASAP1 inh 14, ARFGAP1 inh 6, SMARCA2 act 9.9*, SMARCA2 act conf 11* and VP16 Luc act 10*.
For O=C(COc1cccc(C(F)(F)F)c1)Nc1cccnc1 the results were esBAF inh -4, ASAP1 inh 4, ARFGAP1 inh -12, SMARCA2 act 8.4*, SMARCA2 act conf -1 and VP16 Luc act -1.
`O=C(Nc1nccs1)c1ccc2sc([C@H]3C[C@H](O)[C@@H](CO)O3)nc2c1` gave esBAF inh 37, ASAP1 inh -1, ARFGAP1 inh 4 and SMARCA2 act -1.
Screening Cc1ccc(N2Cc3ccccc3C2=O)cc1 returned esBAF inh -21, ASAP1 inh 3, ARFGAP1 inh 17, SMARCA2 act 10*, SMARCA2 act conf 3 and VP16 Luc act 5.
For COCC(=O)N(C)C[C@H]1Oc2ncc(C#Cc3ccccc3)cc2C(=O)N([C@@H](C)CO)C[C@@H]1C the results were esBAF inh -3.
For COc1cccc2cc(C(=O)OCC(=O)NCc3ccc4c(c3)OCO4)c(=O)oc12 the results were ASAP1 inh 4, ARFGAP1 inh -1, SMARCA2 act 11*, SMARCA2 act conf 6 and VP16 Luc act 5.
O=C(O)c1cccc(Nc2ccnc(Nc3cccc(C(=O)O)c3)n2)c1 was read as esBAF inh -74, ASAP1 inh 4, ARFGAP1 inh 11, SMARCA2 act 8.0*, SMARCA2 act conf 8 and VP16 Luc act 2.
`C[C@@H]1CN([C@H](C)CO)C(=O)CCCn2cc(nn2)CO[C@H]1CN(C)Cc1cccnc1` gave esBAF inh -1.
`COc1ccc(NC(=O)N(C)C[C@H]2Oc3c(NC(=O)Nc4cccc5ccccc45)cccc3C(=O)N([C@@H](C)CO)C[C@@H]2C)cc1` gave esBAF inh 6.
Screening CN(C)Cc1cc(O)c(CN(C)C)cc1O returned ASAP1 inh 5, ARFGAP1 inh 0, SMARCA2 act 8.0*, SMARCA2 act conf 7 and VP16 Luc act 2.
COC(=O)c1cnn2c3c(c(C)nc12)CCCC3 was read as ASAP1 inh -1, ARFGAP1 inh -1, SMARCA2 act 11*, SMARCA2 act conf 7 and VP16 Luc act 5.
Screening CSc1ccccc1NC(=O)c1cnc2scc(C)n2c1=O returned esBAF inh 20, ASAP1 inh 5, ARFGAP1 inh -1 and SMARCA2 act 1.
O=[N+]([O-])c1nn(-c2ccccc2)n(O)c1=NCCc1ccccc1 was read as ASAP1 inh 3, ARFGAP1 inh -4, SMARCA2 act 11*, SMARCA2 act conf 6 and VP16 Luc act 3.
CC(C)N1CCCCC(NC(=O)c2cccc(C(F)(F)F)c2)C1=O (stereo not drawn) was read as SMARCA2 act 8.8*, SMARCA2 act conf 1 and VP16 Luc act 0.
For CCCCc1nc2cc(C(=O)N3CCC(OCCOC)CC3)ccc2o1 the results were esBAF inh 24, ASAP1 inh -4, ARFGAP1 inh 13 and SMARCA2 act 6.
Screening COc1cccc(CNc2ccc3c(c2)ncn3C)c1OC returned esBAF inh 21, ASAP1 inh 8, ARFGAP1 inh -6 and SMARCA2 act -3.
CC(=O)c1c(O)cc(C(C)C)n(-c2ccccc2)c1=O was read as ASAP1 inh -8, ARFGAP1 inh 3, SMARCA2 act 20*, SMARCA2 act conf 3 and VP16 Luc act 0.
`CC(=O)NCc1ccc(C(=O)CCl)s1` gave esBAF inh -3, ASAP1 inh -9, ARFGAP1 inh 1, SMARCA2 act 9.0*, SMARCA2 act conf 10* and VP16 Luc act 8.0*.
For Cc1cc(Cl)c2oc(C(=O)NCCC3CCCCO3)c(C)c2c1 (stereo not drawn) the results were esBAF inh inconclusive, ASAP1 inh 1, ARFGAP1 inh 8, SMARCA2 act 8.9*, SMARCA2 act conf 3 and VP16 Luc act 5.
Screening COc1cccc(-c2noc(-c3cccnc3)n2)c1 returned ASAP1 inh 3, ARFGAP1 inh -3 and SMARCA2 act 5.
`COc1cccc(NC(=O)CCC2CCN(C(=O)C3CC=CCC3)CC2)c1` (stereo not drawn) gave esBAF inh -5, ASAP1 inh -7, ARFGAP1 inh 14, SMARCA2 act 8.0*, SMARCA2 act conf -3 and VP16 Luc act 2.
`CCc1cccc2c(C(=O)COC(=O)c3c(C)noc3C)c[nH]c12` gave esBAF inh 2, ASAP1 inh -8, ARFGAP1 inh 8, SMARCA2 act 8.6*, SMARCA2 act conf 4 and VP16 Luc act 0.
`COc1ccc(N2C(=O)C3C(C2=O)C(C(=O)c2ccc(Cl)cc2)N2CCCC32)cc1` (stereo not drawn) gave ASAP1 inh -5, ARFGAP1 inh 0, SMARCA2 act 12*, SMARCA2 act conf 2 and VP16 Luc act -1.
O=[N+]([O-])c1cccc(-c2ccc(/C=N/Nc3nc(N4CCCCC4)nc(N4CCCCC4)n3)o2)c1 was read as ASAP1 inh -6, ARFGAP1 inh -2, SMARCA2 act 8.9*, SMARCA2 act conf -5 and VP16 Luc act 0.
